Bioassay records: PubChem BioAssay, Broad Institute
Only some compounds are listed: those with a hit (about 3.8% of all), similar ones and a draw of the others.
ARNT-TACC3 inh – disruptors of ARNT/TACC3 protein interaction, primary screen, biochemical, AlphaScreen, single concentration; Transforming acidic coiled-coil-containing protein 3 (Homo sapiens), Q9Y6A5; AlphaScreen His-ARNT PAS-B/GST-TACC3 binding, luminescence; TACC3 fragment carries E629A point mutation; inhibition, % at 9.99 µM; hit rate 0.66% among 390,000;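 active = mean inhibition of replicates at least 50% and at least half of replicates each reaching 50%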;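 also: 0% = complete ARNT plus TACC3 wells and 100% = ARNT alone without TACC3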
DENV2 CPE rescue – inhibitors of DENV2 cytopathic effect, primary screen, cell-based, plate reader, single concentration; hit rate 1.7% among 350,000; CPE inhibition, % at 9.99 µM; AID 651640, 2012; DENV2-infected cells, cytopathic effect rescue; in the data active = CPE inhibition above about 20%, passing the limit was not always enough; tested in BHK-21 cells;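 also: 0% = median of neutral control wells and 100% = median of positive control wells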
FGF22 binding – binders of human FGF22 protein, primary screen, FGF22 synaptogenesis inhibitor project, biophysical, thermal shift, single point; hit rate 1.5% among 340,000; recombinant FGF22 thermal shift, SYPRO orange fluorescence; percent of sucrose octasulfate shift, DMSO zero; AID 651658, 2012; activity (Tm shift, normalised), % at 9.99 µM;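 active = mean Tm shift, scaled 0 neutral to 100 positive control, at about 1.3% or above, every replicate too, limit read from the data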
Target sequence (Q9HCT0 whole entry, looked up): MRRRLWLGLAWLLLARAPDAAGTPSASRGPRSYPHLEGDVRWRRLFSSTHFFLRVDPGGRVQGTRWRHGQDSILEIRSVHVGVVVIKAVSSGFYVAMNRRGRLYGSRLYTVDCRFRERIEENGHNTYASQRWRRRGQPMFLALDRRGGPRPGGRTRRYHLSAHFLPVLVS
SIRT5 block – SIRT5 desuccinylase inhibitors, primary screen, biochemical, fluorescence imaging, single point, set 5 | hit rate 1.1% among 330,000 | inhibition, % at 15 µM | Purified SirT5, succinyl-peptide AMC, trypsin-coupled fluorescence | NAD-dependent protein deacylase sirtuin-5, mitochondrial (Homo sapiens), Q9NXA8; in the data active = inhibition above about 15%
FN deposit inh – inhibitors of fibronectin matrix deposition, primary screen, AH1F cells, Alexa488-fibronectin fluorescence, plate reader; AH1F fibroblasts, overnight; inhibition, % at 12.6 µM; hit rate 0.086% among 350,000;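 active = mean inhibition across replicates of 30% or more, regardless of how many single replicates reach that level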;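 also: positive control wells lacked labelled fibronectin entirely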
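test system = AH1F fibroblasts assembling fluorescent fibronectin matrix | quantity = 10000 AH1F cells per well | buffer or medium = DMEM plus 2% serum, read in PBS | doses = single dose, pinned | incubation = 1 h cell attachment, overnight exposure to compound and label | detection = fluorescence at 485 nm excitation, 525 nm emission | read-out basis = inhibition from reduced deposited-fibronectin fluorescence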
XiGFP reactiv – activators of inactive X chromosome reactivation, primary screen, imaging, XiGFP fibroblasts, GFP high-content imaging, set 2; XiGFP mouse fibroblasts, % GFP-positive cells imaging, 3 d; cells co-treated with 5-aza-dC sensitizer; scaled so ellipticine positive control = 100%; AID 743238, 2013; hit rate 0.055% among 360,000; activation, % at 7.58 µM;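 active = mean normalized replicate activation at least 10% and every replicate at or above 10%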;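 also: 0% = median of on-plate neutral control wells and 100% = ellipticine 6 µM median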
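assay system = SV40-immortalized XiGFP fibroblast cells, line 68-5-11 | buffer or medium = DMEM plus 5-aza-dC sensitizer | doses = single-point pinned compound dosing | times = 3-day compound exposure, then 15 min fixation at room temperature | benchmarks = positive control ellipticine, 6 µM final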
Active calls of the source: *; ? = inconclusive; / = no result given; ! = a repeat was not active.

SMILES	ARNT-TACC3 inh	DENV2 CPE rescue	FGF22 binding	SIRT5 block	FN deposit inh	XiGFP reactiv
COc1ccc2c3c([nH]c2c1)[C@H](CO)NCC31CCN(C(=O)C2CCCC2)CC1	/	-2	0	10	/	0
NS(=O)(=O)c1ccc(NC(=O)COC(=O)c2cnccn2)cc1	-1	4	43*	0	10	0
Oc1c(N=Nc2ccc(F)cc2)ccc2ccccc12	6	-6	0	-2	1	0
O=C(CCN1CCCCC1)N[C@H]1CC[C@H](CCNC(=O)c2cc(Cl)cc(Cl)c2)O[C@@H]1CO	0	9	-1	-1	0	0
CC(=O)OC1CC2(C)C(C(C)=O)CCC2C2CCC3=CC(=O)CCC3(C)C12 (centres undefined)	7	0	43*	/	2	0
O=S1(=O)N=C(N(CCO)/N=C/c2ccccc2)c2ccccc21	/	-7	0	1	11	0
COc1cccc(OC)c1OCCN1CCCC1	3	0	0	21*	-1	0
COc1cccc(NC(=O)c2ccc3c(c2)OCCO3)c1	-1	1	0	0	3	1
O=C(C[C@H]1CC[C@@H]2[C@H](COC[C@H](O)CN2Cc2ccc(Oc3ccccc3)cc2)O1)N1CCc2ccccc2C1	1	-3	0	18*	/	/
C#CCOCCOCCOCCNc1nc(N2CCN(C(=O)[C@H](CC(N)=O)n3cc(C(N)[C@H](C)CC)nn3)CC2)nc(N2CCN(C(=O)[C@H](CC(N)=O)n3cc(C(N)[C@@H](C)CC)nn3)CC2)n1 (some centres undefined)	6	21*	0	/	-10	0
C[C@H](CO)N1C[C@H](C)[C@@H](CN(C)S(C)(=O)=O)Oc2ccc(NC(=O)CCCCCC(=O)Nc3ccccc3N)cc2CC1=O	6	6	0	-2	/	0
O=C(Nc1cccc(F)c1)N1CC(=O)N2[C@H](CO)[C@@H](c3ccc(-c4ccccc4F)cc3)[C@H]2C1	/	-3	/	2	/	0
C[C@H](CO)N1C[C@H](C)[C@@H](CN(C)C(=O)NC2CCCCC2)Oc2c(NC(=O)Nc3ccc(C(F)(F)F)cc3)cccc2C1=O	-6	29*!	0	4	7	0
COc1cc(NC(C)CCCN)c2ncccc2c1 (centres undefined)	36*	6	-1	-1	11	0
C[C@@H]1CN([C@@H](C)CO)S(=O)(=O)c2ccc(C#C[C@@H](C)O)cc2O[C@H]1CN(C)Cc1ccc(-c2ccccc2)cc1	0	7	0	35*	/	-1
COc1ccc2c(c1)CO[C@@]21O[C@H](CCO)C[C@H](O)[C@H]1O	/	-4	0	-3	-17	0
CC(=O)N/N=C(\C)c1ccc2c(c1)OCCO2	-5	-1	43*	0	2	0
COc1ccc(C(=O)Nc2ccc3c(c2)OC[C@H](C)NC[C@H](C)[C@@H](OC)CN(C)C3=O)cc1	/	1	/	4	4	0
O=C(c1ccncc1)N1CC2(C1)[C@H](c1ccccc1)[C@H](CO)N2Cc1ccccn1	/	1	0	4	/	0
COc1ccc(C2=Nn3c(nnc3-c3ccccc3OC)SC2)cc1OCC1CC1	26	25*	0	/	3	0
C[C@H](CO)N1C[C@H](C)[C@@H](CN(C)C(=O)Cc2ccccc2)OCc2ccccc2-c2c(n(C)c3ccccc23)C1=O	6	?	0	18*	3	0
O=C(C[C@@H]1CC[C@H]2[C@@H](COC[C@H](O)CN2Cc2cc(F)ccc2F)O1)NCc1ccc(F)cc1	-7	-4	1	-4	-11	0
CO[C@H]1CN(C)C(=O)c2cc(NC(=O)NC3CCCCC3)ccc2OC[C@H](C)N(CCc2ccccc2)C[C@H]1C	0	-1	0	2	9	0
COC(=O)c1ccc2nc(-c3ccc(F)cc3)c(Cc3ccccc3OC)n2c1	/	50*	0	14	-1	0
O=C(COc1ccccc1Br)Nc1ccccc1C(F)(F)F	4	12	43*	-1	-11	0
O=C(N/N=C/C=C/c1ccccc1[N+](=O)[O-])c1cccs1	-4	-3	0	4	-4	0
